Active and inactive are the calls of the source. The rule behind the calls is not given here.

Broadly, the Papp is a coefficient for how fast a substance crosses the barrier. One may read the MTD as the highest dose tested that stayed within the study's limit of toxicity. As usually defined, the Kd is the equilibrium constant for the complex coming apart. A high value points to lower affinity. The term EC50 denotes the concentration that produces a half-maximal response. One may read the inhibition as the relative decrease from the control value, in per cent.

Data set [1] is described as follows: Apparent permeability in human Caco-2 cells at 5 uM measured up to 90 mins by LC-MS/MS analysis. Format: ADME, cell-based. In general terms: Passage across Caco-2 layers is used to estimate intestinal permeability.
The nature of data set [2]: Induction of Zinc-dependent p53 R175H mutant refolding by assessing wild type conformation. Put shortly: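 Cells grown on coverslips and treated, fixed in 4% paraformaldehyde 10 min, permeabilized in 0.5% Triton X-100 5 min. Stained overnight with conformation-specific antibodies PAB1620 (1:50, wild-type fold) and PAB240 (1:400, misfolded/unfolded), then goat anti-mouse IgG secondary for 40 min.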

Data set [3] is described as follows: Toxicity in mouse assessed as maximum tolerated dose. The conditions noted are these: in vivo. Put shortly: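 Acute single-dose test in NCr nu/nu nude mice aged 8–12 weeks, 5 mice per dose. One intraperitoneal injection was given, then health, behaviour and body weight were monitored.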
Data set [4] concerns TOV112D. In words: Anticancer activity against human TOV112D cells harbouring p53 R175H mutant xenografted NCr nu/nu mouse assessed as tumor growth inhibition at 5.73 mg/kg, ip relative to control. The conditions noted are these: read-out: TGI. Format: functional. The gist of the method:
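Tumors (five per group) were grown to 50 mm³, then the compound was given ip daily. Dimensions were measured every other day, with volume = L × W² × π/6. Significance was tested by Student's t test.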
(In general: In xenograft studies the graft and the host belong to different species.)

The nature of data set [5]: Stability in simulated gastric fluid assessed as parent compound remaining measured after 7 hrs at room temperature. Format: ADME. The conditions noted are these: read-out: Stabilty. The gist of the method: (§1)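 Incubation in simulated gastric fluid (pH 1–2) at room temperature (~23 °C) or 37 °C. Parent compound remaining quantified by HPLC at 220 and 254 nm, with peak identity confirmed by LC–MS.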

Data set [6] is described as follows: Binding affinity to Zn(II)+ incubated for 60 mins using FluoZin-3 by fuorescence assay.
For data set [7], the system named is TOV112D. The data set can be described thus: Growth inhibition of human TOV112D cells harbouring p53 R175H mutant incubated for 3 days by MTS assay. Format: functional, cell-based. The conditions noted are these: 72 h. A general note: Tetrazolium assays rely on reduction of a dye to a coloured formazan, in cell work by metabolically active cells.
The target of data set [8] is hERG (KCNH2) (Homo sapiens, UniProt Q12809). The data set can be described thus: Displacement of [3H]-dofetilide from human recombinant ERG at 10 uM relative to control. Particulars: probe [3H]-dofetilide.
Data set [9] has as its target 5-hydroxytryptamine receptor 2A (Homo sapiens, UniProt P28223). The data set can be described thus: Displacement of [125I]+/-DOI from human recombinant 5-HT2A receptor at 10 uM after 60 mins by scintillation counting analysis relative to control. Particulars: recombinant human 5-HT2A receptor, probe [125I]+/-DOI.
The target of data set [10] is Sodium-dependent noradrenaline transporter (Homo sapiens, UniProt P23975). The data set can be described thus: Displacement of [3H]nisoxetine from recombinant human norepinephrine transporter at 10 uM incubated for 120 mins by radiometric scintillation analysis relative to control. Format: ADME. Particulars: probe [3H]nisoxetine.
A short description of data set [11]: Binding affinity to Cu(II)+ using CuSO4.
A short description of data set [12]: Growth inhibition of human TOV112D cells harbouring p53 R175H mutant incubated for 3 days combination with 5 Gy radiation by MTS assay. Format: functional, cell-based. The conditions noted are these: TOV-112D, 72 h. The gist of the method:
(§2)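 5000 cells per well seeded to reach 50% confluence the next day, then given serial dilutions of compound; line 1 cells also received 5 Gy γ-irradiation, line 2 cells also received etoposide (level not stated). Growth read by MTS or Calcein AM after 3 days (72 h). EC50 taken from dilution curve; three independent experiments, each in triplicate, Student's t test.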

Data set [13] is described as follows: Growth inhibition of human TOV112D cells harbouring p53 R175H mutant incubated for 3 days combination with etoposide by MTS assay. Format: functional, cell-based. The conditions noted are these: TOV-112D, 72 h. Put shortly: as §2
A short description of data set [14]: Stability in simulated gastric fluid assessed as parent compound remaining measured after 6 hrs at room temperature. The conditions noted are these: read-out: Stabilty. Format: ADME. Put shortly: as §1
Data set [15] can be described thus: Stability in simulated gastric fluid assessed as parent compound remaining measured at 37 degC. Format: ADME. The conditions noted are these: simulated gi fluid. The gist of the method: as §1

hERG (KCNH2), sequence (Q12809 whole entry): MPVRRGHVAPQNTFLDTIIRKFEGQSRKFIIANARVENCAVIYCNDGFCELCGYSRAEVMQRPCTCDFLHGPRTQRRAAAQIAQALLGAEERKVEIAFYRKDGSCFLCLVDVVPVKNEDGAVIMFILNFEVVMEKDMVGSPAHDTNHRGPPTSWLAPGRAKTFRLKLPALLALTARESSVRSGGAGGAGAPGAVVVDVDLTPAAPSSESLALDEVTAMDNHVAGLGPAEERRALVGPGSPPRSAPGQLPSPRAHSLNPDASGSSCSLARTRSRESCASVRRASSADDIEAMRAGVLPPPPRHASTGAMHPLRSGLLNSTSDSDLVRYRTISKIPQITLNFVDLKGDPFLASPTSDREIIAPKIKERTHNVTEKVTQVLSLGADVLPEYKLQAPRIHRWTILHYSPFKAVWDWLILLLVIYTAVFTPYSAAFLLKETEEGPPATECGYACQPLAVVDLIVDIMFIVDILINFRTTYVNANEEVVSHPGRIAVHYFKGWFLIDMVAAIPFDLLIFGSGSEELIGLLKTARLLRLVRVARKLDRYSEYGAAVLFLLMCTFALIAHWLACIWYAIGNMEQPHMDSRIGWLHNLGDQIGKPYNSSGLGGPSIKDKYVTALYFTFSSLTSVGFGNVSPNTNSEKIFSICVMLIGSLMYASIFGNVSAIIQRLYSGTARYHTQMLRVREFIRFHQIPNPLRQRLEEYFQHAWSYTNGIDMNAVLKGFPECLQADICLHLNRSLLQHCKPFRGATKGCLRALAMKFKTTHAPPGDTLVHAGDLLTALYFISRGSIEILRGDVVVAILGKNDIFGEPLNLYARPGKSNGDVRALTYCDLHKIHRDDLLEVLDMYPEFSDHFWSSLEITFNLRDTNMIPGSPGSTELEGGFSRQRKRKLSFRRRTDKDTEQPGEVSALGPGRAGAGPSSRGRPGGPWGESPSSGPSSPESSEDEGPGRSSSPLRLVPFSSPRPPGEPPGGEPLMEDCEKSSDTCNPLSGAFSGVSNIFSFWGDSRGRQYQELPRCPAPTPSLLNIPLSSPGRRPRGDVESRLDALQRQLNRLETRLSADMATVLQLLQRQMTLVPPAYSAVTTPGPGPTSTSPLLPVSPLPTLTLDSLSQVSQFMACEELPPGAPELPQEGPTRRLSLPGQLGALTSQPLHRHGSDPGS
Sodium-dependent noradrenaline transporter, sequence (P23975 whole entry): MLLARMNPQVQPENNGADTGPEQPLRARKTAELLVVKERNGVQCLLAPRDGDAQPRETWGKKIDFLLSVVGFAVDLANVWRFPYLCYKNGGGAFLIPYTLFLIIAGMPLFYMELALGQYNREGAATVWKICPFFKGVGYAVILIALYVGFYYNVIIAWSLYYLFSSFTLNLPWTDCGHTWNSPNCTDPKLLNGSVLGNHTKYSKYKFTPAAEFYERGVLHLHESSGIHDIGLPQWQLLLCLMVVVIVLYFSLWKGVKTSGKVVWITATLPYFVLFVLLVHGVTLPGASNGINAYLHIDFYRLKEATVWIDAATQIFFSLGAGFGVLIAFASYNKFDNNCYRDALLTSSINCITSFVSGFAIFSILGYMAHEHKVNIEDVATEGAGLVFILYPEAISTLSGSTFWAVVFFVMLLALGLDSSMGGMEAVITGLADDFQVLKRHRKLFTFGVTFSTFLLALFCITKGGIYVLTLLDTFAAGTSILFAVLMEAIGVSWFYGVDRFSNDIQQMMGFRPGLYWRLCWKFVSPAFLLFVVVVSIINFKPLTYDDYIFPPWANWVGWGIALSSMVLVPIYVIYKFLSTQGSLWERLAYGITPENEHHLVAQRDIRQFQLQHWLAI
5-hydroxytryptamine receptor 2A, sequence (P28223 whole entry): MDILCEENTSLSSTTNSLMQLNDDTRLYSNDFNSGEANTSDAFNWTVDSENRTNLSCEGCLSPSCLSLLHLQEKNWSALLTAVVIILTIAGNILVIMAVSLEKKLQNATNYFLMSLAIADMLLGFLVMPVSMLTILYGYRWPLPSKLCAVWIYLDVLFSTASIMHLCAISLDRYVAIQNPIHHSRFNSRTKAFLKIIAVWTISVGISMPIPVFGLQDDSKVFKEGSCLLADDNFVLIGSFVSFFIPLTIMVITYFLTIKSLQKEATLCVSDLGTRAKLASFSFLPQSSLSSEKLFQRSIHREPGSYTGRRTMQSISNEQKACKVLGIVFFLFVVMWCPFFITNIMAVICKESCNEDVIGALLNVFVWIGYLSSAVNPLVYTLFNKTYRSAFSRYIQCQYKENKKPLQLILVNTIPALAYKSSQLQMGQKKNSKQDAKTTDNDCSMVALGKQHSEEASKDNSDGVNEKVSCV

As to `C/C(=N\NC(=S)N1CCC1)c1ccccn1`, the apparent permeability coefficient (Papp) at […], 5 µM in [1] came to 4.4 ×10⁻⁶ cm/s. Further, the outcome in [2] was Active. Moreover, the MTD in data set [3] was determined as 5 mg/kg. In data set [4], the inhibition in vivo at 5.73 mg/kg came out at 63%. For the same compound, in [5], the remaining at 7 h was 22%.

Take `C/C(=N\Nc1nc2ccccc2n1CCN1CCC(F)(F)C1)c1ccccn1`: the equilibrium dissociation constant (Kd) in data set [6] worked out at 26 nM; in data set [11] it was 0.001 pM. Further, the figures for the EC50 in [7], in [12] and in data set [13] were 151 nM, 180 nM and 120 nM, respectively. For the same compound, the result in data set [2] was Active. In addition, the inhibition at 10 µM in data set [8] was found to be 101%. Further, in [9], the inhibition at 1 h, 10 µM was found to be 92%. Besides, the inhibition at 2 h, 10 µM in data set [10] is -1%. Also, the remaining at 6 h in [14] was greater than 92%. For the same compound, the Stabilty in [15] was greater than 82%.
